TbMetRS inhib = T. brucei MetRS inhibitors, primary screen, biochemical, luminescence; purified T. brucei MetRS, ATP depletion, Kinase-Glo luminescence; inhibition, % at 11.9 µM; AID 624268, 2012; methionyl-tRNA synthetase (Trypanosoma brucei brucei); 360,000 compounds, 0.4% hits;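 active = inhibition above a per-plate cutoff of the control wells' mean inhibition plus 3 SD, cut at about 5.5% in these data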;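 note: 0% = DMSO wells median and 100% = median of wells with control inhibitor compound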
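Material – parasite MetRS enzyme · Medium – HEPES-MgCl2-KCl buffer plus DTT, spermine, BSA, pyrophosphatase · Reagent – ATP, methionine and E. coli bulk tRNA substrates · Times – 15 min enzyme-compound preincubation, 2 h reaction, 10 min detection, 25 °C · Measured by – luminescence of leftover ATP · Evaluation – percent inhibition relative to median high and low control wells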
Lipid droplet = inhibitors of hepatocyte lipid droplet formation, primary screen, imaging, high-throughput imaging, BODIPY stain. inhibition, % at 6.5 µM. 240,000 compounds, 0.4% hits. AID 1656, 2009. AML12 mouse hepatocytes, oleate lipid droplets;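 active = lipid droplet intensity inhibited by at least 50%, with more than 500 cells counted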
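Assay system: AML12 mouse liver cells | Compound: 6.5 µM single-point dosing | Schedule: Overnight exposure | Technique: Fluorescence imaging, 20x objective, two fields per well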
HCV NS3 hel inh = inhibitors of HCV NS3 helicase, primary screen, biochemical, Cy5 molecular beacon fluorescence. 290,000 compounds, 0.56% hits. AID 1800, 2009. inhibition, % at 10.9 µM. NS3 helicase DNA unwinding;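 active = inhibition above the mean of all tested compounds plus 3 SD, set per campaign, cut at about 35% in these data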;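 note: 0% = DMSO wells and 100% = thioflavine S control wells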
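System: Hepatitis C virus NS3 helicase domain fragment enzyme | Reagent: Annealed dual-labelled DNA beacon duplex, ATP-started | Compound dosing: 10.9 µM single point, 0.8% DMSO | Incubation: 1 h reaction at 25 °C, ATP-initiated | Technique: Cy5 fluorescence | Evaluation: Percent inhibition from t60/t0 fluorescence ratio | Benchmarks: Low DMSO, high thioflavine S at 110 µM | Replication: Singlicate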
HCV core dimer = inhibitors of HCV core protein dimerization, primary screen, biochemical, TR-FRET, high-throughput; inhibition, % at 5 µM; 300,000 compounds, 0.33% hits; TR-FRET GST/Flag-core106 dimerization, 1536-well; AID 1899, 2009;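 active = inhibition above the mean of all tested compounds plus 3 SD, set per screening campaign, cut at about 45% in these data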
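Assay system – GST-tagged and Flag-tagged HCV core protein residues 1-106 · Quantity – core106 proteins, GST 13.5 nM and Flag 17 nM · Benchmarks – unlabelled core106 and no-GST-core106 wells · Read-out basis – percent inhibition of core106 dimerization signal · Detection – time-resolved FRET, ex 340 nm, em 617 and 671 nm · Schedule – 4 h at 22.5 °C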
TbMetRS confirm = T. brucei MetRS inhibitors, confirmation, biochemical, luminescence | shares compounds with TbMetRS inhib | T. brucei MetRS enzyme, luminescence (ATP depletion) | inhibition, % at 11.9 µM | 1,400 compounds, 93% hits | AID 624412, 2012; in the data active = inhibition above about 7%
Jurkat cytotox = Jurkat T cell cytotoxicity, cytotoxicity control for T. brucei MetRS inhibitor project, luminescence, high throughput | Jurkat cells viability, ATP luminescence | 1,400 compounds, 12% hits | inhibition, % at 8.3 µM | shares compounds with TbMetRS inhib; in the data active = inhibition above about 15%;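 note: 0% = vehicle and 100% = reference inhibitor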
TbMetRS FP orth = T. brucei MetRS inhibitors, orthogonal assay for T. brucei MetRS inhibitor project, biochemical, fluorescence polarization | shares compounds with TbMetRS inhib | purified T. brucei MetRS | inhibition, % at 11.9 µM | 1,400 compounds, 44% hits | AID 651607, 2012; in the data active = inhibition above about 17%;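 note: 0% = vehicle wells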
Starred values were filed as active, the others as inactive. Sampled rows, rich in hits. Any-hit rate of the full collection: about 1.3%.

`C[C@]12CC[C@H](O)CC1C(=O)CC1C2CC[C@@]2(C)C1CC[C@@H]2O` (some centres undefined) gave TbMetRS inhib 0.2.
Screening CC12CNCC(C)(CNC1)C2O (centres undefined) returned TbMetRS inhib 0.0, HCV NS3 hel inh 2.2 and HCV core dimer -0.6.
`O=C1NC(=O)C(=Cc2ccc(N3CCN(C(=O)c4ccccc4)CC3)c([N+](=O)[O-])c2)C(=O)N1` gave TbMetRS inhib 12.9*, Lipid droplet 0.0, HCV NS3 hel inh -4.1, HCV core dimer 9.9, TbMetRS confirm 18.5*, Jurkat cytotox 0.7 and TbMetRS FP orth 4.9.
For CN(C)c1ccc(NC(=O)CN2C(=O)CN=C(c3ccccc3)c3cc(Cl)ccc32)cc1 the results were TbMetRS inhib 0.4, HCV NS3 hel inh 11.2 and HCV core dimer -4.1.
Screening CCOC(=O)c1c(NC(=O)c2c(N)n(CCCOC)c3nc4ccccc4nc23)sc2c1CCCC2 returned TbMetRS inhib -0.5, HCV NS3 hel inh 27.5 and HCV core dimer 0.7.
For CCOCCCn1c(N)c(C(=O)Nc2sc3c(c2C(=O)OC)CCCC3)c2nc3ccccc3nc21 the results were TbMetRS inhib 8.3*, HCV NS3 hel inh 22.2, HCV core dimer -2.4, TbMetRS confirm 2.1, Jurkat cytotox 1.3 and TbMetRS FP orth 6.8.
Screening Clc1ccc(COC(Cn2ccnc2)c2ccc(Cl)cc2Cl)c(Cl)c1 (centres undefined) returned TbMetRS inhib 42.5*, Lipid droplet -26.6, HCV NS3 hel inh -61.6, HCV core dimer 13.8, TbMetRS confirm 58.4*, Jurkat cytotox 13.5 and TbMetRS FP orth 46.1*.
For CCCC(C)C1(CC)C(=O)NC(=Nc2ccccc2)NC1=O (centres undefined) the results were TbMetRS inhib 8.7*, Lipid droplet -6.4, HCV NS3 hel inh -12.2, HCV core dimer 0.4, TbMetRS confirm 17.6*, Jurkat cytotox 4.9 and TbMetRS FP orth 8.7.
Cc1ccc(NC(=O)CN2C(=O)CN=C(c3ccccc3)c3cc(Cl)ccc32)cc1 was read as TbMetRS inhib 58.7*, HCV NS3 hel inh -12.3, HCV core dimer 1.4, TbMetRS confirm 80.6*, Jurkat cytotox 5.7 and TbMetRS FP orth 53.0*.
Screening CN(C)[C@@H]1C(=O)C(C(N)=O)=C(O)[C@@]2(O)C(=O)C3=C(O)c4c(O)cccc4[C@@](C)(O)C3C[C@@H]12 (some centres undefined) returned TbMetRS inhib -1.3 and HCV core dimer -6.0.
For CN1CCN(C(=O)Cc2nc3ccccc3[nH]2)CC1 the results were TbMetRS inhib -0.4, HCV NS3 hel inh -1.6 and HCV core dimer -3.1.
For CCCC1(CCC)C(=O)NC(=Nc2ccccc2)NC1=O the results were TbMetRS inhib 12.0*, Lipid droplet -4.8, HCV NS3 hel inh 7.0, HCV core dimer -2.4, TbMetRS confirm 18.7*, Jurkat cytotox -6.3 and TbMetRS FP orth 7.4.
`CCCC(C)C1(CC)C(=O)NC(=Nc2ccc(F)cc2)NC1=O` (centres undefined) gave TbMetRS inhib 0.6, Lipid droplet 22.2, HCV NS3 hel inh 1.6 and HCV core dimer -5.0.
NC(=O)OCCSc1nnc(-c2cccc(C(N)=S)c2)o1 was read as TbMetRS inhib 16.1*, Lipid droplet -0.1, HCV NS3 hel inh -0.9, HCV core dimer -5.6, TbMetRS confirm 10.2*, Jurkat cytotox 0.9 and TbMetRS FP orth -0.2.
Screening N#Cc1cc2c(nc1SCC(=O)Nc1ccc(Cl)cc1)C1CCN2CC1 returned TbMetRS inhib 9.2*, HCV NS3 hel inh -4.6, HCV core dimer 1.4, TbMetRS confirm 15.1*, Jurkat cytotox 19.6* and TbMetRS FP orth 9.5.
Screening CCn1nc(/C=C/c2ccccc2)nc2c(=O)n(C)c(=O)nc1-2 returned TbMetRS inhib 17.6*, Lipid droplet -55.8, HCV NS3 hel inh 16.6, TbMetRS confirm 36.5*, Jurkat cytotox 56.7* and TbMetRS FP orth 6.0.
Screening Cc1nccc2c1[nH]c1ccc(Br)cc12 returned TbMetRS inhib 9.0*, HCV core dimer 3.4, TbMetRS confirm 17.1*, Jurkat cytotox 2.6 and TbMetRS FP orth 8.8.
`CN(C)c1ccc(/C=C2/C(=O)NC(=O)N(Cc3ccco3)C2=O)cc1` gave TbMetRS inhib -0.2, Lipid droplet -15.8, HCV NS3 hel inh 25.1 and HCV core dimer 4.4.
For C=CCN1C(=O)NC(=O)/C(=C\c2ccc(-c3ccccc3[N+](=O)[O-])o2)C1=O the results were TbMetRS inhib 0.1, Lipid droplet 1.1, HCV NS3 hel inh 8.3 and HCV core dimer 2.1.
Screening O=C(NCC(c1cccnc1)N1CCN(c2ccc(F)cc2)CC1)Oc1ccccc1 (centres undefined) returned TbMetRS inhib -0.4, Lipid droplet -1.9, HCV NS3 hel inh -7.9 and HCV core dimer -0.5.

Assay outcomes deposited in PubChem BioAssay by several laboratories.
